From ChEMBL document CHEMBL4706580, “4-Amino-1,2,4-triazole-3-thione-derived Schiff bases as metallo-β-lactamase inhibitors” (Eur J Med Chem, 2020)
The source made the active and inactive calls. The rule behind the calls is not given here.

Columns and labels:
[1] = Inhibition of beta-lactamase IMP-1 (unknown origin) expressed in Escherichia coli BL21(DE3) using imipenem as substrate by measuring substrate hydrolysis at 200 uM by spectrophotometric analysis
Procedure, shortened: (§1)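 Purified enzyme (overproduced in E. coli BL21(DE3), pET-9a; ion-exchange and gel filtration), 1-70 nM final. Reporter substrate 150 μM imipenem, read at 300 nm, 30 °C, 50 mM HEPES pH 7.5. Single-point screen at 100 or 200 μM; Ki from v0/vi vs [I] (0.5–1,000 μM final) assuming competitive inhibition, or Dixon plot. Triplicate.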

[2] = Inhibition of beta-lactamase IMP-1 (unknown origin) expressed in Escherichia coli BL21(DE3) using imipenem as substrate by measuring substrate hydrolysis at 100 uM by spectrophotometric analysis; procedure, shortened: as §1
[3] = Inhibition of beta-lactamase NDM1 (unknown origin) expressed in Escherichia coli BL21(DE3) using cefotaxime/nitrocefin as substrate by measuring substrate hydrolysis at 200 uM by spectrophotometric analysis
[4] = Inhibition of beta-lactamase NDM1 (unknown origin) expressed in Escherichia coli BL21(DE3) using cefotaxime/nitrocefin as substrate by measuring substrate hydrolysis at 100 uM by spectrophotometric analysis
[5] = Inhibition of beta-lactamase VIM2 (unknown origin) expressed in Escherichia coli BL21(DE3) using imipenem as substrate by measuring substrate hydrolysis at 100 uM by spectrophotometric analysis; procedure, shortened: as §1
[6] = Inhibition of beta-lactamase VIM4 (unknown origin) expressed in Escherichia coli BL21(DE3) using imipenem as substrate by measuring substrate hydrolysis at 100 uM by spectrophotometric analysis; procedure, shortened: as §1
[7] = Inhibition of beta-lactamase L1 (unknown origin) expressed in Escherichia coli BL21(DE3) using nitrocefin as substrate by measuring substrate hydrolysis at 100 uM preincubated for 30 mins by spectrophotometric analysis
Procedure, shortened: (§2)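 Enzyme 0.2–0.8 nM in 25 mM HEPES pH 7.5 with 50 μM ZnCl2 final, pre-incubated 30 min at 21 °C with inhibitor (100 μM screen). Nitrocefin 100 μM final, read at 482 nm, 30 °C. Residual activity vs three uninhibited samples; Ki (1–100 μM inhibitor) from Hanes linearization, competitive model. Triplicate.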

[8] = Inhibition of beta-lactamase VIM4 (unknown origin) expressed in Escherichia coli BL21(DE3) using imipenem as substrate by measuring substrate hydrolysis at 200 uM by spectrophotometric analysis; procedure, shortened: as §1
[9] = Inhibition of beta-lactamase VIM2 (unknown origin) expressed in Escherichia coli BL21(DE3) using imipenem as substrate by measuring substrate hydrolysis at 200 uM by spectrophotometric analysis; procedure, shortened: as §1
[10] = Inhibition of beta-lactamase L1 (unknown origin) expressed in Escherichia coli BL21(DE3) using nitrocefin as substrate by measuring substrate hydrolysis at 200 uM preincubated for 30 mins by spectrophotometric analysis
[11] = Inhibition of beta-lactamase CphA (unknown origin) expressed in Escherichia coli BL21(DE3) using imipenem as substrate by measuring substrate hydrolysis at 100 uM by spectrophotometric analysis
Procedure, shortened: (§3)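 Enzyme 0.2–0.8 nM in 15 mM cacodylate pH 6.5, no added zinc, pre-incubated 30 min at 21 °C with inhibitor (100 μM screen). Imipenem substrate added from 10 mM stock; hydrolysis at 300 nm, 30 °C. Residual activity vs three uninhibited samples; Ki (1–100 μM inhibitor) by Hanes linearization, competitive model. Triplicate.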

[12] = Inhibition of beta-lactamase NDM-1 (unknown origin) expressed in Escherichia coli LZ2310 assessed as potentiation of ceftazidime antibacterial activity by measuring ceftazidime induced diameter of inhibition zone at 40 uM incubated for 18 hrs by disk diffusion method (reference value: 15 mm)
Procedure, shortened: (§4)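 Efflux-deficient E. coli LZ2310 (NorE, MdfA, AcrA knocked out) carrying pLB-II with the cloned MBL gene. Mueller-Hinton, CLSI disk diffusion; antibiotic disks (30 µg cefoxitin for VIM-2, 10 µg ampicillin for VIM-4, 30 µg ceftazidime for NDM-1/IMP-1) loaded with inhibitor in DMSO (≤15 µL). Zone diameter after 18 h, 35 ± 1 °C; DMSO and 220 µg EDTA controls. Triplicate.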

[13] = Inhibition of beta-lactamase VIM4 (unknown origin) expressed in Escherichia coli BL21(DE3) using imipenem as substrate by measuring substrate hydrolysis by spectrophotometric analysis; procedure, shortened: as §1
[14] = Inhibition of beta-lactamase VIM-2 (unknown origin) expressed in Escherichia coli LZ2310 assessed as potentiation of cefoxitin antibacterial activity by measuring cefoxitin induced diameter of inhibition zone at 40 uM incubated for 18 hrs by disk diffusion method (reference value: 14 mm); procedure, shortened: as §4
[15] = Inhibition of beta-lactamase CphA (unknown origin) expressed in Escherichia coli BL21(DE3) using imipenem as substrate by measuring substrate hydrolysis by spectrophotometric analysis; procedure, shortened: as §3
[16] = Inhibition of beta-lactamase VIM-4 (unknown origin) expressed in Escherichia coli LZ2310 assessed as potentiation of ampicillin antibacterial activity by measuring ampicillin induced diameter of inhibition zone at 40 uM incubated for 18 hrs by disk diffusion method (reference value: 6 mm); procedure, shortened: as §4
[17] = Inhibition of beta-lactamase NDM1 (unknown origin) expressed in Escherichia coli BL21(DE3) using cefotaxime/nitrocefin as substrate by measuring substrate hydrolysis by spectrophotometric analysis
Procedure, shortened: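 His-tagged enzyme from E. coli BL21(DE3) pET-15b, affinity-purified, 1-70 nM final. Reporter substrate 120 μM cefotaxime (260 nm) or 100 μM nitrocefin (482 nm), 30 °C, 50 mM HEPES pH 7.5. Inhibitor 0.5–1,000 μM final; competitive Ki from v0/vi vs [I] slope or Dixon plot. Triplicate.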

[18] = Inhibition of beta-lactamase VIM2 (unknown origin) expressed in Escherichia coli BL21(DE3) using imipenem as substrate by measuring substrate hydrolysis by spectrophotometric analysis; procedure, shortened: as §1
[19] = Inhibition of beta-lactamase L1 (unknown origin) expressed in Escherichia coli BL21(DE3) using nitrocefin as substrate by measuring substrate hydrolysis preincubated for 30 mins by spectrophotometric analysis; procedure, shortened: as §2
[20] = Inhibition of beta-lactamase IMP-1 (unknown origin) expressed in Escherichia coli BL21(DE3) using imipenem as substrate by measuring substrate hydrolysis by spectrophotometric analysis; procedure, shortened: as §1

Row | SMILES | inhibition [1] | inhibition [2] | inhibition [3] | inhibition [4] | inhibition [5] | inhibition [6] | inhibition [7] | inhibition [8] | inhibition [9] | inhibition [10] | inhibition [11] [%] | inhibition zone (IZ) [12] [mm] | Ki [13] [µM] | inhibition zone (IZ) [14] [mm] | Ki [15] [µM] | inhibition zone (IZ) [16] [mm] | Ki [17] [µM] | Ki [18] [µM] | Ki [19] [µM] | Ki [20] [µM]
1 | S=c1[nH]nc(-c2cccc(Br)c2)n1/N=C/c1ccc(OCc2ccccc2)cc1 | inactive | inactive | inactive | inactive | inactive | inactive | 15% | inactive | inactive | – | – | – | – | – | – | – | – | – | – | –
2 | S=c1[nH]nc(C(c2ccccc2)c2ccccc2)n1/N=C/c1ccc(OCc2ccccc2)cc1 | 50% | – | 60% | – | inactive | inactive | inactive | inactive | inactive | inactive | – | – | – | – | – | – | – | – | – | –
3 | O=C(O)c1ccccc1/C=N/n1c(-c2cccc(C(F)(F)F)c2)n[nH]c1=S | 50% | – | – | – | inactive | – | 40% | – | inactive | – | 35 | 15 | 1.6 | – | – | – | – | – | – | –
4 | Oc1ccc(/C=N/n2c(-c3ccc(OCc4ccccc4)cc3)n[nH]c2=S)c(O)c1 | – | 62% | – | 42% | inactive | inactive | inactive | inactive | inactive | inactive | – | – | – | – | – | – | – | – | – | –
5 | COc1cc(O)ccc1/C=N/n1c(-c2ccccc2C)n[nH]c1=S | inactive | inactive | – | – | – | – | – | – | – | – | – | – | 2.4 | 14 | 4 | 7 | 120 | 10 | 6 | –
6 | S=c1[nH]nc(CCc2ccccc2)n1/N=C/c1ccc(OCc2ccccc2)cc1 | – | – | – | 30% | inactive | – | – | – | inactive | – | – | – | 2 | – | 1 | 6 | – | – | 32 | 9
7 | O=C(O)c1ccccc1/C=N/n1c(-c2ccc(OCc3ccccc3)cc2)n[nH]c1=S | – | 62% | – | – | – | – | – | – | – | – | – | 15 | 1 | 14 | – | – | 2.8 | 0.9 | 0.4 | –
8 | S=c1[nH]nc(Cc2ccccc2)n1/N=C/c1ccc(OCc2ccccc2)cc1 | inactive | inactive | inactive | inactive | inactive | inactive | 31% | inactive | inactive | – | – | – | – | – | 5.5 | – | – | – | – | –
9 | Cc1ccccc1-c1n[nH]c(=S)n1/N=C/c1cc(O)ccc1O | – | 54% | – | 37% | – | – | 48% | – | – | – | 54 | – | 1.6 | 14 | – | 6 | – | 11 | – | –
10 | Oc1ccc(/C=N/n2c(-c3cccc(F)c3)n[nH]c2=S)c(O)c1 | inactive | inactive | – | – | inactive | – | 25% | – | inactive | – | – | 15 | 4 | – | – | – | 11.7 | – | – | –
11 | Cc1ccccc1-c1n[nH]c(=S)n1/N=C/c1ccc(F)cc1 | – | 30% | 60% | – | inactive | inactive | 30% | inactive | inactive | – | – | – | – | – | – | – | – | – | – | –
12 | O=C(O)c1ccccc1/C=N/n1c(-c2cc(O)ccc2O)n[nH]c1=S | inactive | inactive | – | – | – | – | – | – | – | – | – | – | 0.2 | 14 | 52 | 6 | 79 | 0.6 | 38 | –
13 | S=c1[nH]nc(-c2ccc(OCc3ccccc3)cc2)n1/N=C/c1ccc(OCc2ccccc2)cc1 | – | – | – | – | inactive | inactive | inactive | inactive | inactive | inactive | – | – | – | – | – | – | 3.2 | – | – | 2.2
14 | O=C(O)c1ccccc1/C=N/n1c(COc2ccc3ccccc3c2)n[nH]c1=S | – | 35% | – | – | – | – | 60% | – | – | – | 42 | 15 | 3 | 14 | – | – | 2.4 | 2 | – | –
15 | Cc1ccccc1-c1n[nH]c(=S)n1/N=C/c1cnc[nH]1 | inactive | inactive | inactive | inactive | inactive | inactive | inactive | inactive | inactive | inactive | 36 | – | – | – | – | – | – | – | – | –
16 | Fc1cccc(-c2n[nH]c(=S)n2/N=C/c2ccc(OCc3ccccc3)cc2)c1 | – | 60% | inactive | inactive | inactive | inactive | inactive | inactive | inactive | inactive | – | – | – | – | – | – | – | – | – | –
17 | S=c1[nH]nc(-c2cccc(Cl)c2)n1/N=C/c1ccc(OCc2ccccc2)cc1 | inactive | inactive | – | – | inactive | 35% | 60% | – | inactive | – | – | 15 | – | – | – | – | 6.7 | – | – | –
18 | O=C(O)c1ccccc1/C=N/n1c(CC(c2ccccc2)c2ccccc2)n[nH]c1=S | inactive | inactive | – | – | – | – | – | – | – | – | – | 15 | 5.6 | – | 15 | – | 2.7 | 25.4 | 2.4 | –
19 | O=C(O)c1ccccc1/C=N/n1c(CCc2ccccc2)n[nH]c1=S | – | 37% | inactive | inactive | – | 56% | – | – | – | – | 50 | 15 | – | 14 | – | – | – | 7 | 4 | –
